Data set [1] relates to Mus musculus. In words: Anticonvulsant activity in ip dosed Swiss mouse assessed as protection against maximal electroshock-induced seizure administered 15 mins before test. It counts as functional. In a few lines:
(§1)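 Mice in groups of 8, each used once, given various i.p. doses of fresh solution at the stated pretreatment time before maximal electroshock. Protection percentages give dose-response lines by Litchfield-Wilcoxon. ED50 is the dose protecting 50% of mice against MES seizures, reported ± S.E.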

Data set [2] has as its system Mus musculus. Kind of data set: Protective index, ratio of TD50 for Swiss mouse administered 15 mins before test to ED50 for Swiss mouse administered 15 mins before test. It is filed as functional.
Data set [3] is described as follows: Neurotoxicity in ip dosed Swiss mouse assessed as delay in motor coordination administered 15 mins before test by chimney test. It is filed as toxicity, organism-based. The note with it: in vivo. In a few lines: (§2)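 Chimney test (Boissier). Mice must climb backward up a transparent tube (3 cm i.d., 30 cm long) within 60 s, and failure marks motor impairment. At least four groups of 8 mice receive various i.p. doses at the stated pretreatment time. TD50 comes from log-probit dose-response analysis (Litchfield-Wilcoxon), ± S.E.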

In data set [4] the test system is Mus musculus. In words: Protective index, ratio of TD50 for Swiss mouse administered 120 mins before test to ED50 for Swiss mouse administered 120 mins before test. It is filed as functional.
The subject of data set [5] is Mus musculus. In words: Protective index, ratio of TD50 for Swiss mouse administered 60 mins before test to ED50 for Swiss mouse administered 60 mins before test. It is filed as functional.
The nature of data set [6]: Neurotoxicity in ip dosed Swiss mouse assessed as delay in motor coordination administered 120 mins before test by chimney test. The note with it: in vivo. It counts as toxicity, organism-based. In a few lines: as §2
Data set [7] in a line: Neurotoxicity in ip dosed Swiss mouse assessed as delay in motor coordination administered 30 mins before test by chimney test. It counts as toxicity, organism-based. Particulars: in vivo; call rule not given here. In a few lines: as §2
A short description of data set [8]: Neurotoxicity in ip dosed Swiss mouse assessed as delay in motor coordination administered 60 mins before test by chimney test. It counts as toxicity, organism-based. The note with it: in vivo. In a few lines:
as §2

Data set [9] has as its system Mus musculus. Kind of data set: Anticonvulsant activity in ip dosed Swiss mouse assessed as protection against maximal electroshock-induced seizure administered 30 mins before test. It is filed as functional. In a few lines:
as §1

Data set [10] deals with Mus musculus. In words: Anticonvulsant activity in ip dosed Swiss mouse assessed as protection against maximal electroshock-induced seizure administered 120 mins before test. It is filed as functional. In a few lines: as §1
Data set [11] deals with Mus musculus. Kind of data set: Protective index, ratio of TD50 for Swiss mouse administered 30 mins before test to ED50 for Swiss mouse administered 30 mins before test. It counts as functional. In a few lines: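 PI equals chimney-test TD50 divided by MES-test ED50, both determined after i.p. dosing at the same pretreatment time in groups of 8 mice.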
Data set [12] deals with Mus musculus. In words: Anticonvulsant activity in Swiss mouse assessed as protection against maximal electroshock-induced seizure at 300 mg/kg, ip administered 15 mins before test. It counts as functional. Particulars: route intraperitoneal. A digest of the protocol: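 Mice in groups of 8, each used once, after 7 days' adaptation. Fixed 300 mg/kg dose given i.p. from freshly prepared solution, then maximal electroshock applied at the stated pretreatment time. Read-out is the percentage of the 8 mice protected against MES-induced seizures.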

The test system of data set [13] is Mus musculus. In words: Anticonvulsant activity in ip dosed Swiss mouse assessed as protection against maximal electroshock-induced seizure administered 60 mins before test. It counts as functional. A digest of the protocol: as §1
The subject of a further data set is Brain. In words: Drug uptake in Swiss mouse brain assessed as per 1 mg of tissue at 300 mg/kg, ip. It counts as ADME, organism-based. Also on record: dose 300 mg/kg, route intraperitoneal. Particulars: in vivo.

On to `CCn1c(S)nnc1-c1cccc(Cl)c1`, for which the ED50 came to 153 mg/kg with Mus musculus [1], 204 mg/kg in the data set on Mus musculus [9], 320 mg/kg with Mus musculus [10] and 252 mg/kg in the data set with Mus musculus [13]. Moreover, the “Ratio TD50/ED50” value is 4.8 in the data set with Mus musculus [2], 2.8 in the data set on Mus musculus [4], 2.9 in the data set on Mus musculus [5] and 3.7 in the data set with Mus musculus [11]. Also, in data set [3], the TD50 at 0.25 h was determined as 731 mg/kg. Further, the TD50 at 2 h in data set [6] worked out at 887 mg/kg. In data set [7], the TD50 at 0.5 h stood at 753 mg/kg. In addition, the TD50 at 1 h in data set [8] amounted to 742 mg/kg. Besides, the Activity in the data set with Mus musculus [12] is recorded as 100%.
As for `CCCCCCCCCCCCn1c(-c2cccc(Cl)c2)n[nH]c1=S`, the Drug uptake result in the data set with Brain is “Not Active”.
As to `CCCCn1c(-c2cccc(Cl)c2)n[nH]c1=S`, the ED50 with Mus musculus [1] came to 38.5 mg/kg; with Mus musculus [9], 77.8 mg/kg; in the data set with Mus musculus [10], 311 mg/kg; in the data set on Mus musculus [13], 156 mg/kg. The “Ratio TD50/ED50” value with Mus musculus [2] is reported as 10.3; with Mus musculus [4], 1.4; in the data set with Mus musculus [5], 2.7; in the data set on Mus musculus [11], 5.2. Further, the TD50 at 0.25 h in data set [3] amounted to 398 mg/kg. In addition, the TD50 at 2 h in [6] was 429 mg/kg. Besides, the TD50 at 0.5 h in data set [7] came out at 405 mg/kg. Moreover, the TD50 at 1 h in [8] turned out to be 414 mg/kg. Further, the Activity with Mus musculus [12] stood at 100%.
As to `CCCCCn1c(-c2cccc(Cl)c2)n[nH]c1=S`, the ED50 stood at 46.5 mg/kg in the data set with Mus musculus [1], 65.2 mg/kg with Mus musculus [9], 147 mg/kg with Mus musculus [10] and 69.5 mg/kg in the data set on Mus musculus [13]. Besides, the “Ratio TD50/ED50” value in the data set with Mus musculus [2] came out at 6.7; with Mus musculus [4], 2.7; with Mus musculus [5] it was 4.4; with Mus musculus [11], 4.8. The TD50 at 0.25 h in data set [3] turned out to be 310 mg/kg. The TD50 at 2 h in [6] was determined as 392 mg/kg. Also, the TD50 at 0.5 h in data set [7] came out at 310 mg/kg. In addition, in data set [8], the TD50 at 1 h is 303 mg/kg. For the same molecule, the Activity in the data set on Mus musculus [12] is 100%.
For the molecule `CCCCCCn1c(-c2cccc(Cl)c2)n[nH]c1=S`, the ED50 in the data set on Mus musculus [1] is 47.6 mg/kg; in the data set on Mus musculus [9] it was 68.3 mg/kg; with Mus musculus [10], 160 mg/kg; in the data set with Mus musculus [13], 98.1 mg/kg. Also, the “Ratio TD50/ED50” value amounted to 9.7 with Mus musculus [2], 2.8 with Mus musculus [4], 4.7 in the data set on Mus musculus [5] and 6.8 in the data set with Mus musculus [11]. Besides, the Activity in the data set on Mus musculus [12] was determined as 100%.
Regarding `CCCCCCCn1c(-c2cccc(Cl)c2)n[nH]c1=S`, the ED50 in the data set with Mus musculus [1] worked out at 55.1 mg/kg; with Mus musculus [9], 65.2 mg/kg; in the data set with Mus musculus [10], 135 mg/kg; in the data set with Mus musculus [13] it was 102 mg/kg. For the same molecule, the “Ratio TD50/ED50” value turned out to be 7.5 in the data set with Mus musculus [2], 3.3 in the data set with Mus musculus [4], 4.2 in the data set on Mus musculus [5] and 6.5 with Mus musculus [11]. The TD50 at 0.25 h in data set [3] was determined as 416 mg/kg. In [6], the TD50 at 2 h came out at 440 mg/kg. The TD50 at 0.5 h in [7] is 423 mg/kg. In addition, the TD50 at 1 h in data set [8] was determined as 430 mg/kg. Also, the Activity in the data set with Mus musculus [12] worked out at 100%.
For the molecule `CCCCCCCCCn1c(-c2cccc(Cl)c2)n[nH]c1=S`, the ED50 in the data set with Mus musculus [1] is 144 mg/kg; in the data set on Mus musculus [9] it was 130 mg/kg; in the data set on Mus musculus [10] it was 143 mg/kg; in the data set on Mus musculus [13] it was 105 mg/kg. Moreover, the “Ratio TD50/ED50” value turned out to be 4.6 with Mus musculus [2], 4.6 in the data set with Mus musculus [4], 6.1 in the data set on Mus musculus [5] and 5.5 in the data set on Mus musculus [11]. In addition, the TD50 at 0.25 h in [3] is 667 mg/kg. Moreover, the TD50 at 2 h in data set [6] amounted to 659 mg/kg. For the same molecule, in data set [7], the TD50 at 0.5 h was 713 mg/kg. The TD50 at 1 h in [8] was determined as 640 mg/kg. The Activity in the data set on Mus musculus [12] is 100%.
With `CCCC(CCC)C(=O)[O-].CCCC(CCC)C(=O)[O-].[Mg+2]` [MAGNESIUM VALPROATE], in [3], the TD50 at 0.25 h amounted to 363 mg/kg. Also, the TD50 at 2 h in [6] was determined as 512 mg/kg. The TD50 at 0.5 h in [7] was 373 mg/kg. Also, the TD50 at 1 h in data set [8] is 417 mg/kg.
